PubChem BioAssay AID720717 (ICCB-Longwood Screening Facility, Harvard Medical School, 2013)
The whole screen tested about 51,000 compounds, of which about 150 (0.29%) were called active. Only a selection was taken, and actives are over-represented in it overall. Unmarked numbers belong to inactive results.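 Rule for the calls: active = both repeat wells score below -2 in polarization z-score versus plate sample wells, excluding overly bright wells; inactive = the rest.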

System: LANA (ORF73) N-terminal peptide binding to nucleosomes, Human herpesvirus 8
Test: inhibitors of KSHV LANA-nucleosome binding, primary screen, biochemical, fluorescence polarization, FITC-LANA1-23, chicken nucleosomes (AID 720717)
Conditions: FITC-LANA1-23 / chicken nucleosome fluorescence polarization; stronger effect = lower value
In short: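 test system = FITC-LANA peptide and chicken nucleosomes | amount = 240 nM purified chicken nucleosomes (480 nM peptide binding sites), final | reagent = 50 nM FITC-LANA1-23 probe | medium = TEN-BT buffer, pH 7.5 | doses = single compound addition by pin transfer, 100 nL per well | timing = 10–45 min, room temperature | detection = fluorescence polarization | repeats = duplicate plates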

Row | Structure (SMILES) | z-score
1 | CCC(=O)NC1CC(=O)N(c2ccc(F)cc2)C1 (configuration not stated) | -0.098
2 | Cc1ccc(C(=O)CSc2nnc3[nH]c(=O)c(C)nn23)cc1 | -1.31
3 | O=C1CCCC2=C1C(c1ccccn1)Nc1ccc3ncccc3c12 (configuration not stated) | -0.381
4 | COc1cc(-c2nc3ccccn3c2NC2CCCC2)ccc1O | -0.532
5 | Cc1[nH]n(-c2ccccc2)c(=O)c1C(=O)C(F)(F)F | -0.607
6 | C=CCNc1nc(N)sc1C#N | 0.79
7 | O=C(CSc1nc2ncccc2o1)NCc1ccco1 | 0.0485
8 | Cc1cccc(-c2cc(C(=O)N3CCN(C(=O)c4ccco4)CC3)c3ccc(Cl)c(C)c3n2)c1 | 0.0795
9 | Cc1sc(-c2cccs2)nc1O | -0.538
10 | Cc1occc1-c1nnc2n1N=C(c1ccc(-c3cc(Cl)ccc3Cl)o1)CS2 | -0.0445
11 | COc1cccc(N2C(=O)C=CC2=O)c1 | 0.499
12 | COc1cccc(/C=C2/Sc3ccc(C(=O)NCc4ccco4)cc3NC2=O)c1 | -0.179
13 | O=C(Nc1ccc(Cl)cc1)c1ncoc1-c1cccs1 | 0.41
14 | Cc1ccc(NC(=O)CSC2=NC(=O)CC(=O)N2)cc1 | -0.876
15 | COc1ccc(C(=O)Nc2ccccc2C(=O)NCc2ccco2)cc1 | 0.333
16 | Cc1cc(NCc2cccnc2)no1 | -0.669
17 | Cc1ccc2c(c1)cc(CN(Cc1ccco1)C(=O)c1ccccc1)c1nnnn12 | 0.235
18 | O=C1CCCc2nc3nc(-c4ccncc4)nn3cc21 | -0.949
19 | O=S1(=O)CCC(S(=O)(=O)NC2CCCC2)C1 (configuration not stated) | -1.02
20 | CC(Oc1ccccc1)c1ccnc2ncnn12 (configuration not stated) | 1.01
21 | CC(C)(Oc1ccc(Cl)cc1)C(=O)Nc1ccc2oc(-c3cccnc3)nc2c1 | 0.188
22 | S=C(NCc1ccco1)Nc1nn(Cc2ccc(Cl)cc2Cl)cc1Cl | 1.51
23 | Nc1nonc1-n1nnc(C(=O)N=Nc2c(O)[nH]c3ccc(Br)cc23)c1-c1ccccc1 | 0.712
24 | Cc1cccc(-n2nc(C)c3c(C)cc(=O)oc32)c1 | 0.165
25 | CCc1cccc2c(C=C(C#N)C#N)cn(CC(=O)NC3CCCC3)c12 | 0.0985
26 | CN1C(C)(C)CC(NC(=O)Nc2ccc(F)cc2)CC1(C)C | 0.033

Row | Structure (SMILES) | z-score
27 | COc1ccc(C(c2nnnn2C(C)(C)C)N2CCN(c3ccccc3)CC2)cc1 (configuration not stated) | -0.537
28 | Cc1sc2nc(C)n(NC(N)=O)c(=O)c2c1C | 0.328
29 | COc1cccc(NC(=O)c2nn(C)c3c2COc2ccccc2-3)c1 | -1.79
30 | CCOC(=O)c1cc(-c2ccc(C)cc2)n(CCC(=O)Nc2nccs2)c1C | 0.181
31 | CC(=O)N1CCC(N(c2ccc3c(c2)OCO3)S(=O)(=O)c2ccccc2)CC1 | 0.764
32 | O=C(OCc1ccccc1Cl)c1cc(=O)[nH]c2ccccc12 | -1.04
33 | COc1ccc2oc(=O)cc(-c3cc4ccccc4o3)c2c1 | -0.251
34 | Cc1ccccc1NC(=O)N1CC(C)CC(C)C1 (configuration not stated) | -0.339
35 | O=C(Nc1ccc2nc(CN3CCCCC3)[nH]c2c1)c1cccs1 | -0.0365
36 | C(=N\N(Cc1ccccc1)Cc1ccccc1)/c1ccco1 | -1.14
37 | Cc1cc2c(cc1S(=O)(=O)CCC(=O)N1CCCC1)OCC(=O)N2 | -1.11
38 | Cc1ccc2c(c1)-c1onc(C(=O)N3CCCCC3)c1CO2 | -1.74
39 | CCn1cc(S(=O)(=O)Nc2cc(C)on2)cn1 | -2.19 (active)
40 | Nc1no[n+]([O-])c1C(=O)NCCO | 0.91
41 | CCOc1ccc(/C=N/NC(=O)Cc2cc(=O)[nH][nH]2)cc1 | -1.01
42 | CCCN(CCC)C(=O)Cn1ncn2c(cc3ccccc32)c1=O | 0.518
43 | O=C(COc1ccccc1)n1c(=O)oc2ccccc21 | -1.36
44 | Cc1nc(CC(=O)Nc2cccc(Cl)c2)cs1 | -0.419
45 | CC(=O)N1c2ccccc2NC(=O)C1CC(=O)Nc1cccc(C)c1 (configuration not stated) | 2.28
46 | O=C(O)C1CCN(Cc2ccc(Cl)cc2)CC1 | -0.653
47 | CCc1ccc(C(c2c(C)[nH][nH]c2=O)C(C#N)C#N)cc1 (configuration not stated) | 0.261
48 | CCCNC(=O)c1cc2c(Cl)ccc3c2n1CCO3 | -0.473
49 | COc1cccc(/C=N/NC(=O)c2cccc(C)c2)c1O | -0.518
50 | Cc1ccc2cc(CN(CCN3CCCC3)C(=O)NC3CCCCC3)c(=O)[nH]c2c1C | 0.448
51 | CC(Sc1nnc(COc2ccccc2)n1-c1ccccc1)C(=O)O (configuration not stated) | 0.582
52 | O=C(O)CN1CC(=O)Nc2ccccc21 | 0.771

Row | Structure (SMILES) | z-score
53 | CC1=CCCC(C)(C)C1/C=C/C(C)=N/O (configuration not stated) | -1.1
54 | O=C(CSc1ncccn1)N1CCCC1 | -0.327
55 | CCOC(=O)c1ccc2c(c1)sc1nc(-c3cccc(OC)c3)cn12 | -1.21
56 | Cc1c(NC(=O)c2ccc3c(c2)C(=O)N(C)C3=O)cccc1C(=O)O | -0.278
57 | CN(C)/C=C/c1nc(C(F)(F)F)c(C#N)s1 | 5.21
58 | C=CCOC(=O)c1cc(-c2ccc(/C=C3/NC(=S)NC3=O)o2)ccc1Cl | 0.594
59 | CCc1ccc2[nH]c(=O)c(CN(Cc3ccco3)C(=O)c3ccccc3)cc2c1 | 0.0145
60 | CCOC(=O)C(N)Cc1c[nH]c2ccccc12 (configuration not stated) | 0.0765
61 | COc1ccc(C(=O)N(C)C2CCCCC2)cc1 | -0.539
62 | Cc1cc(N2CCOCC2)nc2ccc(NC(=O)CCC(=O)NC3CCCCC3)cc12 | 0.0965
63 | CC(=O)Oc1cc(-c2ccccc2)nn1C | 0.038
64 | Cc1cc(C)c2nc(C(F)(F)F)nc(NCc3ccc4c(c3)OCO4)c2c1 | 2.86
65 | O=C1OC(c2ccco2)=N/C1=C1/C=C(c2cccs2)Oc2ccccc21 | -0.0915
66 | O=c1[nH]cc(S(=O)(=O)N2CCc3ccccc32)c(=O)[nH]1 | -0.177
67 | O=C1NN=C(Cc2ccccc2)C1CCO (configuration not stated) | -1.42
68 | CCS(=O)(=O)N1CCCC(c2nc3c(nnn3Cc3ccc(C)cc3)c(=O)[nH]2)C1 (configuration not stated) | -1.1
69 | COCCNC(=O)N1c2ccccc2Sc2ccccc21 | 0.827
70 | O=C(c1cnc2sc(N3CCCCC3)nn2c1=O)N1CCCC1 | -0.108
71 | CCOC(=O)C1=NNC2C(=O)N(c3cc(Cl)ccc3OC)C(=O)C12 (configuration not stated) | -0.513
72 | CN1C(=O)/C(=C/C=C2\SCCN2C)OC1=S | -2.92 (active)
73 | Clc1cccc(Nc2nc3ccccc3c3nncn23)c1 | -0.519
74 | CCN(CC)S(=O)(=O)c1ccc2c(c1)CC(C)N2C(=O)C1CC1 (configuration not stated) | 1.02
75 | COc1ccc(N(C)S(=O)(=O)c2ccc3c(c2)CC(C)N3C(=O)C2CC2)c(OC)c1 (configuration not stated) | -0.361
76 | CN(Cc1ccccc1)C1(O)C(=O)Nc2c(C(F)(F)F)cccc21 (configuration not stated) | 0.254
77 | O=C(NCc1ccccn1)c1ccc2c(c1)CCN2S(=O)(=O)c1ccc(Cl)cc1 | -0.107
78 | O=C(Nc1ccc(Cl)cc1)Nc1cc(C(=O)NCC2CCCO2)ccc1N1CC2CC(C1)c1cccc(=O)n1C2 (configuration not stated) | 0.571

Row | Structure (SMILES) | z-score
79 | O=C(Cn1c(=O)oc2ccccc21)NC1CCN(Cc2ccccc2)CC1 | -0.221
80 | CCNC(=S)N1CCN(CCN=CC2=C(O)CC(C)(C)CC2=O)CC1 | 0.296
81 | O=C1CC(NC2CCN(S(=O)(=O)c3ccc(Cl)cc3)CC2)C(=O)N1 (configuration not stated) | 2.47
82 | O=C1CCC(=O)N1C(c1ccccc1)c1ccccc1 | -0.605
83 | CC(CC(=O)NN)C1(O)CCCCC1 (configuration not stated) | 0.05
84 | Cn1ncc(Br)c1-c1cccc(NC(=O)COCC(=O)O)c1 | -1.14
85 | Cc1cc(N2CC(C)CC(C)C2)nc2ccc(NC(=O)CCC(=O)NCc3ccco3)cc12 (configuration not stated) | -1.27
86 | CC1CCC(NC(=O)CCCn2ncn3c(cc4occc43)c2=O)CC1 (configuration not stated) | 0.64
87 | O=C1c2ccccc2OCC12COC(c1ccccc1)OC2 (configuration not stated) | -1.2
88 | O=C(O)/C=C\C(=O)NCc1ccc2c(c1)OCO2 | 0.273
89 | CCN1C(=O)C2C(c3cccs3)NC(C)(C(=O)OC)C2C1=O (configuration not stated) | -0.124
90 | CC(C)NC(=S)N/N=C/c1ccn[nH]1 | 0.944
91 | CCOC(=O)c1c(NC(=S)N2CCN(C(=O)c3ccco3)CC2)sc2c1CCCCCC2 | 0.494
92 | CCN(Cc1ccccc1)C(=O)C1CCN(Cc2cc(Br)c(O)c(OC)c2)CC1 | -0.834
93 | CN1C(=O)CC(N2CCN(C/C=C/c3ccccc3)CC2)C1=O (configuration not stated) | 0.0475
94 | C=C(C)Cn1nc(C)c(-c2cc(C(=O)O)[nH]n2)c1C | -0.083
95 | O=S1(=O)CCC(S(=O)(=O)N2CCCC2)C1 (configuration not stated) | -0.472
96 | Cc1ccc(-n2nc(C)c(C(=O)O)n2)cc1 | -0.785
97 | CN(C)CCNC(=O)c1ccc(/C=C2\SC(=S)N(C)C2=O)cc1 | 1.24
98 | C/C(=N/NC(=O)Cc1cc(=O)[nH][nH]1)c1ccc(Cl)cc1 | -0.559
99 | CCOC(=O)NCc1cc(C(=O)O)ccc1O | 0.19
100 | Nc1c2c3c(sc2nc(=O)n1Cc1ccco1)CCC3 | 0.229
101 | CN(C)c1ccc(C(=S)N2CCN(c3cccc(Cl)c3)CC2)cc1 | 0.446
102 | CC1=CC(C)C2(COC(CN3CCCCC3)OC2)C(C)C1 (configuration not stated) | -0.0595
